According to ChEMBL document CHEMBL1123254, “Dopamine receptor modulation by Pro-Leu-Gly-NH2 analogues possessing cyclic amino acid residues at the C-terminal position” (J Med Chem, 1986):
Where a SMILES comes first, the peptide text is derived from it.

Key:
Bos taurus [1] = species on record: Bos taurus; test: Enhancement of [3H]ADTN to dopamine receptors at concentration of 10 nM
Method in brief: (§1)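 Bovine caudate homogenized in 50 mM Tris-HCl pH 7.7 and spun twice at 40000 g. Pellet taken up in 50 mM Tris pH 7.1 with 0.1% ascorbic acid, 120 mM NaCl, 5 mM KCl, 2 mM CaCl2 and 10 μM pargyline. 0.4-0.6 mg protein incubated with 8 nM [3H]ADTN ± peptide (1, 10 or 100 nM), triplicate, 37 °C. Bound ligand collected by GF/B filtration and counted by scintillation.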

Bos taurus [2] = species on record: Bos taurus; test: Enhancement of [3H]ADTN to dopamine receptors at concentration of 100 nM; method in brief: as §1
Bos taurus [3] = species on record: Bos taurus; test: Enhancement of [3H]-ADTN to dopamine receptors at concentration of 1 nM; method in brief: as §1

Enhancement (Bos taurus [1]): 28% | Enhancement (Bos taurus [2]): 46.2% | Enhancement (Bos taurus [3]): 16%
Compound: CC(C)C[C@H](NC(=O)[C@@H]1CCCN1)C(=O)NCC(N)=O (H-Pro-Leu-Gly-NH2)
